ADAM10 inh = inhibitors of human ADAM10; O14672; recombinant ADAM10, EDANS/DABCYL FRET peptide cleavage, 3 h; inhibition, % at 7 µM; actives 0.62% (n = 370,000); AID 720582;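 active = inhibition above a per-campaign cutoff equal to the mean of compounds falling between control-based bounds plus 3 SD, cut at about 20% in these data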;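 also: 0% = DMSO wells while the 100% control is not disclosed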
ADAM17 inh = inhibitors of human ADAM17 | P78536 | recombinant ADAM17, EDANS/DABCYL FRET peptide cleavage | inhibition, % at 6.95 µM | actives 0.83% (n = 370,000) | AID 720648;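 active = inhibition above the mean of compounds lying between control limits plus 3 SD, set per campaign, cut at about 8.5% in these data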;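 also: 0% = DMSO-only wells as the low control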
Target sequence (P78536 215-824 limits assumed): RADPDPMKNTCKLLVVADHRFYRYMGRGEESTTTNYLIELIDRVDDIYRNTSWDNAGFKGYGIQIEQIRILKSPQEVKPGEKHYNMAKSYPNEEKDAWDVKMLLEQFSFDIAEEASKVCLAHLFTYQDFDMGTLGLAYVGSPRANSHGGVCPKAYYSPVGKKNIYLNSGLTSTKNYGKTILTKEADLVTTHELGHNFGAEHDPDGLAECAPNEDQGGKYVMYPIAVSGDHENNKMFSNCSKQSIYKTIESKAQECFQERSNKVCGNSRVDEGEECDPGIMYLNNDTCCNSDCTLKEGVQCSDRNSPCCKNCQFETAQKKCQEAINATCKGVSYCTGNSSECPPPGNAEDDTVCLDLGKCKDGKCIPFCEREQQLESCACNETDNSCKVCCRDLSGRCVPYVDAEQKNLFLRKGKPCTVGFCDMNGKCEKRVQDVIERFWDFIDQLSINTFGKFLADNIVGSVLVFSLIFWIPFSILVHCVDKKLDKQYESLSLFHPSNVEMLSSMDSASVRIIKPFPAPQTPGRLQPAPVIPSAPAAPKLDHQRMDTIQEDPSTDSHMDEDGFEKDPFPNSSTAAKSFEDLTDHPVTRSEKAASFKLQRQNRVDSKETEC
SKN-1 block = inhibitors of C. elegans SKN-1. actives 0.49% (n = 360,000). C. elegans VP596 Pgst-4::GFP/RFP ratio, acrylamide-induced, 24 h. inhibition, % at 21.8 µM;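 active = interference check ratio from 0.5 to 1.5 plus GFP to RFP signal ratio inhibition reaching or exceeding a fixed threshold, cut at about 30% in these data, passing the limit was not always enough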
MT1-MMP act inh = blocks activation of human MT1-MMP; P50281; HT1080 RFP-PRO-GFP cells, GFP/RFP ratio fluorescence, overnight; percent of plate control window, DMSO zero; GFP/RFP ratio change, % at 20 µM; actives 0.061% (n = 360,000); AID 651647;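 active = GFP/RFP ratio change of at least 30% with cell ATP level not reduced by more than half and red fluorescence within 50% of control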
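Read-out: GFP/RFP fluorescence ratio; Test system: RFP-PRO-GFP reporter HT1080 cells; Compound dosing: single-point 20 µM compound, 1% DMSO; Times: overnight compound exposure at 37 °C.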
GRIN3A LBD mod = modulates the human NR3A ligand-binding domain; NR3A LBD differential scanning fluorimetry, Tm shift; 0% = protein alone, 100% = glycine-bound protein; Tm shift relative to glycine control, % at 25 µM; actives 2.5% (n = 340,000); AID 1259313;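 active = melting temperature shift of at least 10% of the positive control shift, at one fixed dose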
MPTP block = blocks calcium-induced mitochondrial swelling; isolated mouse mitochondria, Ca2+ swelling absorbance, 30 min; inhibition, % at 10 µM; actives 1.4% (n = 360,000); AID 602449;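 active = inhibition of 50% or more, scaled per plate between neutral and stimulator controls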;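 also: 0% = DMSO wells given calcium and 100% = 1 mM EGTA wells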
ADAM10 counter = ADAM10 inhibition, counter-screen for ADAM17 exosite hits; shares compounds with ADAM17 inh; recombinant ADAM10, EDANS/DABCYL FRET peptide cleavage, 3 h; actives 47% (n = 2,900); inhibition, % at 6.95 µM;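 active = mean inhibition over the triplicate runs exceeds the activity threshold set in the earlier primary screen, cut at about 20% in these data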;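 also: 0% = DMSO wells and 100% = marimastat wells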
ADAM17 confirm = confirmation of inhibitors of human ADAM17 | recombinant ADAM17, EDANS/DABCYL QFRET peptide cleavage | inhibition, % at 6.95 µM | AID 743257 | shares compounds with ADAM17 inh | actives 65% (n = 2,900);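 active = mean inhibition across replicates above the hit cutoff set in the primary screen, cut at about 8.5% in these data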;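 also: 0% = DMSO wells and 100% = marimastat wells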
Starred values were filed as active, the others as inactive. Rows were chosen to be rich in hits. Some 4.7% of all compounds tested hit in one or more screens of this group.

For CC(C)CN1C(=O)c2ccc(C(=O)Nc3ccccn3)cc2C1=O the results were ADAM10 inh -5, ADAM17 inh -4, SKN-1 block -1, MT1-MMP act inh -1, GRIN3A LBD mod -1 and MPTP block 0.
Screening Cc1cccc(C)c1NC(=O)CNc1ccccc1 returned ADAM10 inh 17, ADAM17 inh 11*, SKN-1 block 11, MT1-MMP act inh 2, GRIN3A LBD mod -3, MPTP block 2, ADAM10 counter 3 and ADAM17 confirm 3.
C=CCSC1=C(C#N)C(c2ccccc2Cl)C(C(=O)c2cccs2)C(O)(C(F)(F)F)N1 (configuration not stated) was read as ADAM10 inh 8, ADAM17 inh 8.6*, SKN-1 block 5, MT1-MMP act inh -10, GRIN3A LBD mod -15, MPTP block 12, ADAM10 counter 12 and ADAM17 confirm 8.
Screening O=C(NCC(c1ccc(F)cc1)N1CCOCC1)c1ccc(Br)o1 (configuration not stated) returned ADAM10 inh 1, ADAM17 inh 11*, SKN-1 block 7, MT1-MMP act inh 0, GRIN3A LBD mod 3, MPTP block 1, ADAM10 counter 19 and ADAM17 confirm 11*.
Screening COc1ccc(-c2nc3c4ccccc4ccn3c2Cc2cccc(F)c2)cc1OC returned ADAM10 inh -68, ADAM17 inh -14, SKN-1 block 11, MT1-MMP act inh -8 and MPTP block 0.
`CC1=C(C(=O)OCC2CCCO2)C(c2ccccc2)NC(=O)N1` (configuration not stated) gave ADAM10 inh -5, ADAM17 inh -1, SKN-1 block -3, MT1-MMP act inh 5, GRIN3A LBD mod -1 and MPTP block 0.
Screening Cc1c(Br)cc(C(=O)OC2CCN(C)CC2)c(C)c1C returned ADAM10 inh 5, ADAM17 inh -2, SKN-1 block 17, MT1-MMP act inh 1, GRIN3A LBD mod -11 and MPTP block 0.
For CC1(C(=O)NS(=O)(=O)Cc2ccccc2)CCN1C(=O)C1(c2ccc(Cl)cc2)CC1 (configuration not stated) the results were ADAM10 inh 14, ADAM17 inh 9.6*, SKN-1 block -10, MT1-MMP act inh -2, MPTP block 0, ADAM10 counter -5 and ADAM17 confirm 0.
COc1cccc(C2C(C#N)=C(N)Oc3c2oc(CO)cc3=O)c1 (configuration not stated) was read as ADAM10 inh -2, ADAM17 inh 14*, SKN-1 block -12, MT1-MMP act inh -3, GRIN3A LBD mod 0, MPTP block -4, ADAM10 counter 6 and ADAM17 confirm 11*.
COc1cccc(-c2noc(C(C)n3nc(C)c([N+](=O)[O-])c3C)n2)c1 (configuration not stated) was read as ADAM10 inh 16, ADAM17 inh 13*, SKN-1 block -17, MT1-MMP act inh 2, GRIN3A LBD mod 14*, MPTP block 4, ADAM10 counter 13 and ADAM17 confirm 6.
`O=C(Cc1ccc(NC(=O)C2CCCN(C(=O)c3ccccc3)C2)cc1)Nc1ccc(C(=O)N2CCOCC2)cc1` (configuration not stated) gave ADAM10 inh 2, ADAM17 inh 10*, SKN-1 block 6, MT1-MMP act inh -1, GRIN3A LBD mod -1, MPTP block 0, ADAM10 counter -2 and ADAM17 confirm 5.
Screening C/C(=C(\C#N)C(=O)NC1CCCCC1)N(C)C returned ADAM10 inh -4, ADAM17 inh -6, SKN-1 block 22, MT1-MMP act inh -2, GRIN3A LBD mod -2 and MPTP block -3.
Screening COc1ccc(SCCN2CCN(C)CCC2=O)cc1 returned ADAM10 inh 5, ADAM17 inh -8, SKN-1 block 4, MT1-MMP act inh 12, GRIN3A LBD mod 0 and MPTP block 0.

Screens as filed in PubChem BioAssay.
